An excerpt weighted towards active compounds, which were near 1.8% of everything screened.
PG9 Ab binder: PG9 antibody binding by small molecule; inhibition, % at 6.7 µM; TR-FRET gp120-PG9 antibody binding; 360,000 compounds, 0.43% hits; in the data active = inhibition above about 8.5%
Rin1 Abl inh: blocks binding of human Rin1 to Abl. inhibition, % at 7.35 µM. 360,000 compounds, 0.4% hits. P00519+Q13671. TR-FRET Rin1/Abl binding, biochemical; in the data active = inhibition above about 5%, passing the limit was not always enough
Rev-erbA mod: modulators of human Rev-erb alpha DNA binding; Rev-erbα–FITC-DNA binding, fluorescence polarization, 90 min; activity, % at 10 µM; 370,000 compounds, 0.79% hits; AID 1259318;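 active = activity above about 14%, limit read from the data; passing the limit was not always enough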;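 note: 0% = DMSO wells with 35 nM protein and 100% = DMSO wells with 750 nM protein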
TbMetRS inhib: Trypanosoma brucei MetRS inhibition; purified T. brucei MetRS, ATP depletion, Kinase-Glo luminescence; inhibition, % at 11.9 µM; 360,000 compounds, 0.4% hits;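 active = inhibition above a per-plate cutoff of the control wells' mean inhibition plus 3 SD, cut at about 5.5% in these data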;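 note: 0% = DMSO wells median and 100% = median of wells with control inhibitor compound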
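Test system – parasite MetRS enzyme · Reagent – substrates ATP, L-methionine and bulk Escherichia coli tRNA · Doses – 11.9 µM compound single dose, 0.9% DMSO · Times – 15 min enzyme-compound preincubation, 2 h reaction, 10 min detection, 25 °C · Signal – Kinase-Glo luminescence, ATP depletion format · Controls – DMSO-only wells as low control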
Tb MetRS conf: Trypanosoma brucei MetRS inhibition confirmed | shares compounds with TbMetRS inhib | T. brucei MetRS enzyme, luminescence (ATP depletion) | inhibition, % at 11.9 µM | 1,400 compounds, 93% hits | AID 624412; in the data active = inhibition above about 7%
Jurkat tox: kills Jurkat cells in T. brucei MetRS counterscreen. inhibition, % at 8.3 µM. Jurkat cells viability, ATP luminescence. shares compounds with TbMetRS inhib. 1,400 compounds, 12% hits; in the data active = inhibition above about 15%;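 note: 0% = vehicle and 100% = reference inhibitor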
Tb MetRS inh FP: inhibits T. brucei methionyl tRNA synthetase in orthogonal FP test. 1,400 compounds, 44% hits. shares compounds with TbMetRS inhib. inhibition, % at 11.9 µM. purified T. brucei MetRS, fluorescence polarization; in the data active = inhibition above about 17%;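 note: 0% = vehicle wells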
* marks the source's active call; other numbers are inactive results; / = not tested or not shown.

SMILES | PG9 Ab binder | Rin1 Abl inh | Rev-erbA mod | TbMetRS inhib | Tb MetRS conf | Jurkat tox | Tb MetRS inh FP
OC(c1cccc(Cl)c1)c1ncc(-c2ccc3ccccc3c2)[nH]1 (configuration not stated) | -0.9 | -2.8 | -2.8 | 42.3* | 73.9* | 7.6 | 46.9*
Cc1ccc(-c2cnc(C(O)c3ccc(Cl)c(F)c3)[nH]2)cc1 (configuration not stated) | / | 2.3 | / | 1.0 | / | / | /
Cc1ccc(-c2cnc(C(O)c3cc(F)cc(Cl)c3)[nH]2)cc1 (configuration not stated) | 0.9 | -4.2 | 0.9 | 10.4* | 39.4* | 1.7 | 14.5
O=C(NCCOc1ccccc1F)C1CCC(=O)N(CCc2cccc(F)c2)C1 (configuration not stated) | 1.3 | 1.5 | -1.4 | -1.2 | / | / | /
Brc1ccc(-n2c(SCc3nc4ccccc4[nH]3)nnc2-c2ccncc2)cc1 | -0.9 | -4.3 | 5.3 | 27.2* | 41.9* | 1.0 | 16.1
COCC(=O)Nc1nc(-c2ccc(C)cc2)c(C)s1 | -0.9 | -0.5 | 5.5 | -0.3 | / | / | /
CC1(C(=O)NCc2cccs2)Cc2c(-c3cccc(C(F)(F)F)c3)ccnc2O1 (configuration not stated) | 1.2 | -0.4 | -5.1 | -1.4 | / | / | /
CC(C)c1ccc(N)c(S(=O)(=O)O)c1 | -0.5 | -1.5 | 2.8 | 7.7* | 1.9 | 0.3 | 6.3
O=S(=O)(c1ccc2nc(COc3ccc(Cl)cc3Cl)[nH]c2c1)N1CCOCC1 | 0.2 | 2.6 | -4.2 | 12.1* | 21.4* | 9.2 | 14.5
CCN1C(=O)C(CC(=O)Nc2ccc(F)cc2)N(CCc2ccc(OC)cc2)C1=S (configuration not stated) | -1.7 | 5.1 | 8.0 | 30.1* | 47.3* | -6.7 | 35.7*
O=C(c1ccncc1)c1ccc(N2CCN(C3CC(=O)N(Cc4cccs4)C3=O)CC2)cc1 (configuration not stated) | -1.3 | -8.0 | 1.1 | 6.6* | 14.2* | 11.2 | 6.0
CCOC(=O)[C@@]12CCCC=C1N(CCc1ccc(Cl)cc1)C(=O)[C@H]2CC(=O)N1CCN(C(=O)c2ccco2)CC1 | / | / | -9.1 | / | / | / | /
O=C(NCCNC(=O)c1ccccc1O)c1ccccc1O | -1.1 | 2.1 | 2.7 | 2.2 | / | / | /
CNC(=S)NNC(=O)c1ccc(=O)n(Cc2cccc(C(F)(F)F)c2)c1 | -0.3 | -5.7 | -0.4 | 6.1* | 12.7* | -2.0 | 2.9
O=C1CC(c2ccc(F)cc2)CC2=C1C(c1ccc([N+](=O)[O-])o1)Nc1ccccc1N2 (configuration not stated) | -1.1 | -0.8 | -2.8 | 6.9* | 1.3 | 2.8 | 1.0
Cn1c(SCc2ccccc2)nnc1-c1c[nH]c2ccccc12 | -0.4 | 0.0 | -3.4 | 8.3* | 18.9* | 4.6 | 6.1
O=C(O)c1cc2c(=O)c3ccccc3oc2nc1C(F)(F)F | -2.2 | 1.7 | 2.7 | 0.1 | / | / | /
O=C1CCC(C(=O)OC(C(=O)c2c[nH]c3ccccc23)c2ccccc2)=NN1 (configuration not stated) | 0.3 | 7.1 | -2.9 | 9.9* | 23.6* | 3.9 | 8.7
O=C1C2Sc3[nH]c(=O)sc3C(c3cc([N+](=O)[O-])ccc3O)C2C(=O)N1c1ccccc1 (configuration not stated) | -0.8 | 1.3 | 1.4 | 16.3* | 19.3* | -0.4 | 12.0
CCOC(=O)c1sc(NC(=O)Nc2ccccc2)cc1C | -0.4 | -1.6 | -0.1 | 11.0* | 28.1* | 14.7 | 35.7*
Cc1ccc2[nH]c3c(NCc4ccco4)ncnc3c2c1 | 1.8 | -3.3 | -0.7 | 44.9* | 54.2* | 27.7* | 26.2*
COc1cc(NC(=O)CCNS(=O)(=O)c2cc(Br)cnc2N)cc(OC)c1 | -0.3 | -1.6 | -1.0 | 0.0 | / | / | /
CC(=O)Nc1ccc(S(=O)(=O)Nc2nc3ccccc3nc2-n2ccc(=NC(=O)c3ccccc3)cc2)cc1 | -0.1 | -1.9 | 0.4 | 2.2 | / | / | /
O=C(CCN1C(=O)[C@@H]2Cc3ccccc3CN2C1=O)Nc1cccc(F)c1 | -1.0 | 4.5 | 2.2 | -0.3 | / | / | /
O=C(NC(=S)Nc1ccccc1N1CCOCC1)c1sc2ccccc2c1Cl | -1.3 | -2.1 | 1.9 | -0.2 | / | / | /
SMILES | PG9 Ab binder | Rin1 Abl inh | Rev-erbA mod | TbMetRS inhib | Tb MetRS conf | Jurkat tox | Tb MetRS inh FP
Oc1cccc(/C=N/NC(=S)Nc2cccnc2)c1O | -0.3 | 0.0 | -6.3 | 0.4 | / | / | /
Cc1cccc(CCNC(=O)c2cc(S(=O)(=O)N3CCCCC3)c[nH]2)c1 | 0.5 | -0.1 | 1.6 | 26.6* | 46.2* | 6.7 | 27.6*
CCN1C(=O)C(CC(=O)Nc2ccc(OC)cc2)N(CCc2ccccc2)C1=S (configuration not stated) | -1.2 | 3.5 | -1.6 | 43.3* | 40.2* | 1.1 | 25.4*
O=C(Cc1ccc(Cl)cc1)Nc1ccc(Br)cc1 | -1.0 | 1.1 | 4.1 | 6.1* | 10.9* | 4.6 | 5.7
O=C(CCn1nnc2ccccc21)N1CCN(c2ccc(F)cc2)CC1 | / | / | 0.6 | / | / | / | /
Cc1ccc(C)c(NC(=O)CSc2nc3nc(-c4cccs4)cc(C(F)(F)F)c3c(=O)[nH]2)c1 | 2.9 | -7.5 | 5.7 | 1.0 | / | / | /
O=C(CCCSc1nc2ccccc2[nH]1)NCc1ccc(Cl)cc1 | -1.3 | 0.1 | 4.7 | 43.0* | 68.3* | -4.6 | 30.2*
COC(=O)[C@]12C[C@H](CC(=O)N3CCOCC3)C(=O)N(CCC3=CCCCC3)C1=C[C@H](C(C)C)O[C@@H]2C1CC1 | / | / | 1.6 | / | / | / | /
O=C1C(=O)N(Cc2cccnc2)C(c2cccc([N+](=O)[O-])c2)/C1=C(/O)c1ccc2c(c1)OCO2 (configuration not stated) | -0.6 | 1.6 | -4.2 | -0.1 | / | / | /
CCC1CCCN1Cn1cnc2c([nH]c3ccc(C)cc32)c1=O (configuration not stated) | -0.3 | 0.6 | 4.6 | 0.9 | / | / | /
Nc1nc2c(ncn2[C@@H]2O[C@H](C(=O)NCCCc3ccccc3)[C@@H](O)[C@H]2O)c(=O)[nH]1 | 0.2 | / | -2.4 | / | / | / | /
Cc1ccc(NC(=O)CCC(=O)OCc2ccc(Br)cc2)cc1 | -0.5 | 5.2 | -0.9 | 16.8* | 25.5* | -6.3 | 12.0
S=C(NCCN1CCOCC1)N/N=C/c1cccs1 | -1.2 | -1.8 | 9.2 | 0.1 | / | / | /
CCCN(CC(=O)Nc1ccccc1OC)C(=O)CNC(=O)c1ccc(C)s1 | -0.2 | 1.8 | 4.9 | -0.3 | / | / | /
COc1ccc(/C=C(\NC(=O)c2ccc(OC)cc2)C(=O)Nc2ccc(C(=O)O)cc2)cc1 | -1.0 | 0.4 | -0.6 | 1.0 | / | / | /
Clc1ccccc1-c1ccc2ncnc(NCc3cccnc3)c2c1 | 0.8 | 3.1 | 4.0 | 11.8* | 44.5* | 5.2 | 33.4*
C[C@@H](N)C(=O)Nc1ccc(Cl)cc1C(=O)c1ccc[nH]1 | / | / | -0.8 | / | / | / | /
O=C(CCC(=O)Nc1cccc([N+](=O)[O-])c1)N/N=C/c1cccs1 | -0.9 | -0.5 | -4.3 | 44.4* | 69.3* | 6.7 | 47.9*

High-throughput results from PubChem BioAssay.
